According to ChEMBL document CHEMBL4699593, “Identification of 2,4-Disubstituted Imidazopyridines as Hemozoin Formation Inhibitors with Fast-Killing Kinetics and In Vivo Efficacy in the Plasmodium falciparum NSG Mouse Model” (J Med Chem, 2020):
Values after ≈ are worked out from the molar mass of the structure shown.

Columns and labels:
[1] = biological target: Voltage-gated inwardly rectifying potassium channel KCNH2 (Homo sapiens, UniProt Q12809); experiment: Inhibition of human ERG by patch clamp method
Sequence of Voltage-gated inwardly rectifying potassium channel KCNH2 (Q12809 whole entry): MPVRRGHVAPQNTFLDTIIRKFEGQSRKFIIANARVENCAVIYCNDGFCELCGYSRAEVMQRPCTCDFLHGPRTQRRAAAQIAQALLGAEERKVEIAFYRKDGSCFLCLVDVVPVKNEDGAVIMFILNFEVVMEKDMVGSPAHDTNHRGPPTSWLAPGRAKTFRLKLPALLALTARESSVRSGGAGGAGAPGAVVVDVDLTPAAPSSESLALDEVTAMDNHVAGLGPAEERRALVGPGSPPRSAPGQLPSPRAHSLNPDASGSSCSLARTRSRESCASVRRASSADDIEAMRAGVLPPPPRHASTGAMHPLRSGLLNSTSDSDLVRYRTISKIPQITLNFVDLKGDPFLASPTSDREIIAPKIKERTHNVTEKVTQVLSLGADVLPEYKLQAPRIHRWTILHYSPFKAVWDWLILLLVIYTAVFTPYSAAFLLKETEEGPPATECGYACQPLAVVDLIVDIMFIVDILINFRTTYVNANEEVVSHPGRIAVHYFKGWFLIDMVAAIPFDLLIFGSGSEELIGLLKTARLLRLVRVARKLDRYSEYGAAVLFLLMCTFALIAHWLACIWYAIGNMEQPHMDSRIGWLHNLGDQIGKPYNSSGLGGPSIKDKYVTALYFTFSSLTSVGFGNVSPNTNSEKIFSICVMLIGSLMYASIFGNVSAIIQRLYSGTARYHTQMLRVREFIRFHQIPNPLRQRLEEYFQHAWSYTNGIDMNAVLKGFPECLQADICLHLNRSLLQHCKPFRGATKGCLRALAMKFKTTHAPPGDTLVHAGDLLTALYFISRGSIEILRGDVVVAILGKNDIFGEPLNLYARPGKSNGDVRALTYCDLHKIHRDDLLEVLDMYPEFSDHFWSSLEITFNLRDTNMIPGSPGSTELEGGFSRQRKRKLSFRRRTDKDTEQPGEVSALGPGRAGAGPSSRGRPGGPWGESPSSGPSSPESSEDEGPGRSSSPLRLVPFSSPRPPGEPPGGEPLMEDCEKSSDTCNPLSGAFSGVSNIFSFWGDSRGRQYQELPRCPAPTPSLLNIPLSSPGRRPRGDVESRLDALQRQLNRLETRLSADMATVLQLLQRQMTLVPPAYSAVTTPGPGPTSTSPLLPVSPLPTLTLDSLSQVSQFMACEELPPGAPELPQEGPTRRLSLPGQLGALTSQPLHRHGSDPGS

[2] = Aqueous solubility of compound in phosphate buffer saline at pH 6.5 incubated for 20 hrs under shaking condition by shake-flask method based HPLC-DAD analysis; assay type: physicochemical; conditions: phosphate buffered saline
Procedure, shortened: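 Equilibrium aqueous solubility was measured at pH 6.5 using a miniaturized shake-flask method.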

Plasmodium falciparum [3] = experiment: Antiplasmodial activity against multidrug-resistant asexual blood stage Plasmodium falciparum K1 strain assessed as reduction in parasite growth after 72 hrs by NBT reagent based LDH assay; assay type: functional, organism-based; conditions: K1, 72 h
Procedure, shortened: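 Asexual blood-stage K1 (multidrug-resistant) parasites were read out by the parasite lactate dehydrogenase (pLDH) assay. […] Most individual values varied less than 2× (maximum 3×).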

CHO = experiment: Cytotoxicity against CHO cells assessed as reduction in cell viability by MTT assay; assay type: cell-based, Cricetulus griseus; conditions: chinese hamster
Procedure, shortened: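 Cytotoxicity was measured in Chinese hamster ovary (CHO) cells and reported as CC50. The selectivity index is CC50 divided by NF54 IC50.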

Plasmodium falciparum [4] = experiment: Antiplasmodial activity against multidrug-sensitive asexual blood stage Plasmodium falciparum NF54 strain assessed as reduction in parasite growth after 72 hrs by NBT reagent based LDH assay; assay type: functional, organism-based; conditions: NF54, 72 h

SMILES | IC50 [1] [nM] | solubility thermodynamic at 20 h [2] [µM] | IC50 (Plasmodium falciparum [3]) [nM] | CC50 (CHO) [nM] | IC50 (Plasmodium falciparum [4]) [nM]
CN1CCCN(c2nccc3[nH]c(-c4cc(F)cc(F)c4)nc23)CC1 | 400 | – | – | – | –
CN1CCN(C2CCN(c3nccc4[nH]c(-c5cc(F)cc(F)c5)cc34)CC2)CC1 | 4000 | – | – | – | –
Fc1cc(F)cc(-c2nc3c(N4CCC(CN5CCN(CC(F)(F)F)CC5)CC4)nccc3[nH]2)c1 | ≤ 3000 | 180 (≈ 89 µg/mL) | 160 | 40000 | 75
Fc1cc(F)cc(-c2nc3c(N4CCC(CN5CCOCC5)CC4)nccc3[nH]2)c1 | – | 25 (≈ 10.3 µg/mL) | 390 | > 50000 | 290
Fc1ccc(-c2nc3c(N4CCN5CCC4CC5)nccc3[nH]2)cc1F | – | 200 (≈ 71.1 µg/mL) | 430 | 28000 | 79
CN1CCOC2(CCN(c3nccc4[nH]c(-c5cc(F)cc(F)c5)cc34)CC2)C1 | ≤ 3000 | – | – | – | –
CN1CCOC2(CCN(c3nccc4[nH]c(-c5cc(F)cc(F)c5)nc34)CC2)C1 | – | 175 (≈ 69.9 µg/mL) | 320 | 32000 | 180
CN1CCN(CC2CCN(c3nccc4[nH]c(-c5cc(F)cc(F)c5)cc34)CC2)CC1 | 5000 | 140 (≈ 59.6 µg/mL) | 92 | 2600 | 14
CN1CCN(CC2CCN(c3cccc4[nH]c(-c5cc(F)cc(F)c5)nc34)CC2)CC1 | > 30000 | 200 (≈ 85.1 µg/mL) | 1500 | 22000 | 830
CN1CCN(C[C@H]2CCCN(c3nccc4[nH]c(-c5cc(F)cc(F)c5)nc34)C2)CC1 | – | 200 (≈ 85.3 µg/mL) | 170 | 7900 | 73
Fc1ccc(-c2nc3c(N4CCCNCC4)nccc3[nH]2)cc1F | – | 165 (≈ 54.3 µg/mL) | 1000 | 7200 | 210
CN1CCN(C[C@@H]2CCCN(c3nccc4[nH]c(-c5cc(F)cc(F)c5)nc34)C2)CC1 | – | 145 (≈ 61.8 µg/mL) | 130 | 3200 | 28
C[C@@H]1CN(c2nccc3[nH]c(-c4ccc(F)c(F)c4)nc23)C[C@H](C)N1C | – | 50 (≈ 17.9 µg/mL) | 720 | > 50000 | 260
NCC1CCN(c2nccc3[nH]c(-c4cccc(OC(F)(F)F)c4)nc23)CC1 | – | 200 (≈ 78.3 µg/mL) | 190 | 2900 | 68
CN1CCN(CC2CCN(c3nccc4[nH]c(-c5ccc(F)c(C(F)(F)F)c5)nc34)CC2)CC1 | – | 165 (≈ 78.6 µg/mL) | 17 | 3100 | 50
CN1CCN(C2CCN(c3nccc4[nH]c(-c5cccc(S(C)(=O)=O)c5)nc34)CC2)CC1 | – | 190 (≈ 86.4 µg/mL) | 1500 | > 50000 | 450
CN1CCN(C(=O)C2CCN(c3nccc4[nH]c(-c5ccc(F)c(F)c5)nc34)CC2)CC1 | 12000 | 200 (≈ 88.1 µg/mL) | 380 | > 50000 | 100
CC(C)(C)N1CCN(CC2CCN(c3nccc4[nH]c(-c5cc(F)cc(F)c5)nc34)CC2)CC1 | – | 185 (≈ 86.7 µg/mL) | 47 | 8600 | 19
Fc1ccc(-c2nc3c(N4CCN5CCCC5C4)nccc3[nH]2)cc1F (stereo not drawn) | – | 120 (≈ 42.6 µg/mL) | 480 | 32000 | 220
NC1CCN(c2nccc3[nH]c(-c4ccc(F)c(F)c4)nc23)CC1 | – | 200 (≈ 65.9 µg/mL) | 910 | 8200 | 110
CN1CCN([C@H]2CC[C@H](Nc3nccc4[nH]c(-c5cc(F)cc(F)c5)nc34)CC2)CC1 | – | 200 (≈ 85.3 µg/mL) | 240 | 11000 | 130
Fc1cc(F)cc(-c2nc3c(N4CCC(CN5CCNCC5)CC4)nccc3[nH]2)c1 | – | 190 (≈ 78.4 µg/mL) | 240 | 20000 | 38
